Source: publication PMC8809242 (Acta Pharmacologica Sinica, 2022)

Experiments:
GR = GR nuclear translocation, confocal microscopy in A549 cells; type: cell-based, human; conditions: 10 μM, 2 h
PR = PR selectivity, ARR3tk-luciferase reporter in PC3 cells transfected with hPR; type: cell-based, human; conditions: various concentrations, 16 h; 10 nM progesterone = 100%
In short: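 PR counter-screen in PC3 cells: 1 × 10^4 cells/well in 3% CSS DMEM for 24 h. Lipofection for 24 h with 50 ng hPR, 50 ng ARR3tk-luciferase, and 5 ng Renilla per well. Then 16 h exposure to 10 nM progesterone or test compound, and luciferase measurement.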

MR = MR selectivity, MMTV luciferase reporter in 293T cells transfected with pCMV-hMR; type: cell-based, human; conditions: various concentrations, 16 h; 10 nM aldosterone = 100%
In short: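 Human MR counter-screen. 293T cells were seeded at 1 × 10^4 cells/well in 3% CSS DMEM for 24 h. They were then lipofected for 24 h with 71 ng pCMV-hMR, 24 ng pGL4.36 MMTV-luc2P, and 5 ng Renilla. Next they were treated for 16 h with 10 nM aldosterone or test compound. Firefly luciferase read-out.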

[1] = tested on: NF-κB-dependent transcription (GR transrepression); type: cell-based; conditions: Homo sapiens, HeLa, read-out: IC50, NF-κB Luc transrepression
In short: (§1)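 HeLa cells grown 24 h in 5% CSS DMEM, then lipofected for 24 h with 71 ng GRα, 5 ng Renilla, and 24 ng reporter (NF-κB-Luc or 5×AP-1-Luc). Cells were stimulated with TNF-α 5 ng/mL (NF-κB) or PMA 1 ng/mL (AP-1) plus test compound. Lysates were read by dual firefly/Renilla luciferase.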

AR = type: cell-based, human; conditions: various concentrations, 72 h; 10 nM DHT = 100%
RAW264.7 cells [2] = assay: Real-time quantitative PCR in LPS-stimulated RAW264.7 cells; type: cell-based, mouse; conditions: RAW264.7, 20 ng/mL LPS, 10 μM, 18 h
In short: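 Mouse RAW264.7 macrophages (1 × 10^6 per well) were cultured 24 h in 3% CSS DMEM. They were then co-treated with 20 ng/mL LPS and 10 μM test compound for 18 h. Total RNA was reverse-transcribed and target transcripts were measured by SYBR Green qPCR, with GAPDH normalisation and 2^−ΔΔCt relative quantitation.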

RAW264.7 cells [3] = type: cell-based, mouse; conditions: 10 μM with 20 ng/mL LPS overnight
[4] = tested on: AP-1-dependent transcription (GR transrepression); type: cell-based; conditions: Homo sapiens, HeLa, read-out: IC50, AP-1 Luc transrepression
In short: as §1

| IC50 [1] [µM] | IC50 [4] [µM] | Structure (SMILES) | GR nuclear translocation (GR) | off-target activation effect on PR (PR) | off-target activation effect on MR (MR) | off-target activation effect on AR (AR) | SOCS3 mRNA regulation (Q-PCR) (RAW264.7 cells [2]) | number of repressed genes (RNA-seq) (RAW264.7 cells [3]) |
| --- | --- | --- | --- | --- | --- | --- | --- | --- |
|  |  | CC(C)[C@H](NC(=O)C(C)(F)F)[C@H](Oc1ccc2c(cnn2-c2ccc(=O)n(C)c2)c1)c1ccccc1 [Azd9567] | promoted the translocation of GR from the cytoplasm to the nucleus |  |  |  |  |  |
| 0.014 ± 0.00219 | 0.0488 ± 0.0071 | C[C@@H]1C[C@H]2[C@@H]3CCC4=CC(=O)C=C[C@]4(C)[C@@]3(F)[C@@H](O)C[C@]2(C)[C@@]1(O)C(=O)CO [Dex, dexamethasone] | promoted the translocation of GR from the cytoplasm to the nucleus | strong activation effects | strong activation effects | strong activation effects | downregulated only by HT-15 but not Dex | 117 |
